Laboratory results from PMC9111184 (Current Research in Pharmacology and Drug Discovery, 2022).

How the values were obtained:
Caco-2 cell monolayers = format: cell-based, Human; settings: relative to cholesterol alone, 24 h
Procedure, shortened: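 Caco-2 seeded at 2–4 x 10^4 cells/cm2 on transwell inserts (0.4 μm pore) and grown 16 days into monolayers. TEER was read before and after; monolayers above […] were accepted. Test compound was added apically in DMEM together with 5 mM cholesterol, with plain DMEM basolateral. After 24 h at 37 °C, 5% CO2, both sides were sampled for RP-HPLC-DAD. Cholesterol permeation % = amount transported/initial apical amount.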

Caco-2 cells = test: FTIR analysis of treated cells; format: cell-based, Human; settings: phenolic compounds 1 mM, 24 h
Procedure, shortened: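 Cell suspension at ~1.2 × 10^6 cells/mL was seeded onto CaF2 windows and left overnight. Cells were then exposed 24 h to phenolic test compounds at 1 mM or another test compound at 100 μM; untreated cells served as control. FTIR spectra covered 900–3000 cm−1 at 4 cm−1 resolution, averaging 128 scans, and were normalized to Amide II. Spectra were Savitsky-Golay smoothed (eight points) and second-derivative processed; 4 replicates.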

Permeability = format: in vitro ADME; settings: human, Caco-2
Procedure, shortened: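 Monolayers were Caco-2 grown 16 days on 0.4 μm-pore transwell inserts after seeding at 2–4 x 10^4 cells/cm2, with TEER above 250 Ω/cm2 checked before and after. Test compound in DMEM containing 5 mM cholesterol went apically and DMEM basolaterally for 24 h, 37 °C, 5% CO2. Both compartments were quantified by RP-HPLC-DAD. Papp = (dQ/dt)/(A × C0), using basolateral appearance rate, membrane area and initial concentration.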

[1] = MTT cytotoxicity on Caco-2 cell line; format: cell-based; settings: human, Caco-2 cells
Procedure, shortened: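 MTT viability test: 2 × 10^4 cells per well, pre-incubated 48 h at 37 °C, 5% CO2. Test compound in FBS-free DMEM was added at 0.025–1 mg/mL (phenolic acids) or 0.1–1 mM (other compound) for 24 h, then MTT reagent. Absorbance was read at 595 nm minus 630 nm, and viability expressed as % of untreated control; eight replicates per concentration.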

Compound	Decrease in cholesterol permeability (Caco-2 cell monolayers) [%]	Change of bands at 965, 1081 and 1240 cm−1 (DNA bands) relative to control (Caco-2 cells; Ezetimibe 100 μM)	Change of β-sheets band area at ∼1637 and 1683 cm−1 vs untreated cells (Caco-2 cells; Ezetimibe 100 μM)	Papp at 24 h (Permeability) [×10⁻⁶ cm/s]	Change of band at 1081 cm−1 relative to control (Caco-2 cells)	IC50 at 24 h [1] [µM]	Change of random coil structures at 1650 cm−1 vs untreated cells (Caco-2 cells; Ezetimibe 100 μM)
O=C(O)/C=C/c1cccc(O)c1 [m-CA, m-coumaric acid]	77.70	decrease	didn't show any changes	–	–	–	–
O=C(/C=C/c1ccc(O)c(O)c1)O[C@@H]1C[C@](O)(C(=O)O)C[C@@H](O)[C@H]1O [ChA, chlorogenic acid]	80.29	decrease	–	1.38	increase	–	–
O=C1[C@H](CC[C@H](O)c2ccc(F)cc2)[C@@H](c2ccc(O)cc2)N1c1ccc(F)cc1 [EZ, ezetimibe, reference compound]	96.60	–	–	2.94	–	228	–
O=C(/C=C/c1ccc(O)c(O)c1)O[C@H](Cc1ccc(O)c(O)c1)C(=O)O [RA, rosmarinic acid]	85.65	decrease	increase	1.68	–	–	increase
